Source: ChEMBL document CHEMBL2375318, “Design, synthesis and antimicrobial activity of novel benzothiazole analogs” (Eur J Med Chem, 2013)
In brackets after ≈: the same amount, converted by molar mass.

Legend:
[1] = tested on: Pseudomonas aeruginosa; test: Antimicrobial activity against Pseudomonas aeruginosa ATCC 27893 after 18 to 24 hrs by micro-dilution method; assay type: functional
[2] = tested on: Aspergillus fumigatus; test: Antimicrobial activity against Aspergillus fumigatus clinical isolate after 18 to 24 hrs by micro-dilution method; assay type: functional
In short: (§1)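 Broth micro-dilution MIC, fungi. Fresh broth cultures were made in normal saline. Compounds were serially diluted in microtiter plates across 8 concentrations, 100 down to 0.78. Standardized inoculum was 1–2 × 10^7 cfu/ml. Medium was Sabouraud dextrose pH 7.3 ± 0.2. Plates were incubated aerobically at 37 °C for 18–24 h. MIC is the lowest concentration with no visible growth or turbidity versus control. Fluconazole was the reference.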

[3] = tested on: Aspergillus niger; test: Antimicrobial activity against Aspergillus niger clinical isolate after 18 to 24 hrs by micro-dilution method; assay type: functional; in short: as §1
[4] = tested on: Cryptococcus neoformans; test: Antifungal activity against Cryptococcus neoformans clinical isolate after 18 to 24 hrs by micro-dilution method; assay type: functional; in short: as §1
[5] = tested on: Pichia kudriavzevii; test: Antifungal activity against Candida krusei ATCC 6258 after 18 to 24 hrs by micro-dilution method; assay type: functional; in short: as §1
[6] = tested on: Candida albicans; test: Antifungal activity against Candida albicans ATCC 90028 after 18 to 24 hrs by micro-dilution metho; assay type: functional; in short: as §1
[7] = tested on: Candida albicans; test: Antifungal activity against Candida albicans clinical isolate after 18 to 24 hrs by micro-dilution method; assay type: functional; in short: as §1
[8] = tested on: Candida tropicalis; test: Antifungal activity against Candida tropicalis ATCC 750 after 18 to 24 hrs by micro-dilution method; assay type: functional; in short: as §1
[9] = tested on: Shigella boydii; test: Antimicrobial activity against Shigella boydii clinical isolate after 18 to 24 hrs by micro-dilution method; assay type: functional
[10] = Cytotoxicity against human RBC assessed as hemolytic activity at 100 uM after 1 hr by spectophotometry; assay type: cell-based, Erythrocyte; conditions: red blood cells (RBC), read-out: Activity
In short: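 Hemolysis, fresh human blood. RBCs were washed three times in PBS (spun 3000 rpm, 7 min, room temperature) and adjusted to 5×10^8 cells/ml. Cell suspension was added to buffer holding 100 μM compound in 1% v/v DMSO/PBS. Controls were 1% DMSO/PBS and sterile water. Samples were shaken at 37 °C for 1 h, spun at 1300 rpm for 5 min, and supernatant absorbance read at 540 nm.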

[11] = tested on: Klebsiella pneumoniae; test: Antimicrobial activity against Klebsiella pneumoniae clinical isolate after 18 to 24 hrs by micro-dilution method; assay type: functional
[12] = tested on: Escherichia coli; test: Antimicrobial activity against Escherichia coli ATCC 35218 after 18 to 24 hrs by micro-dilution method; assay type: functional
[13] = tested on: Salmonella typhi; test: Antimicrobial activity against Salmonella typhi MTCC 3216 after 18 to 24 hrs by micro-dilution method; assay type: functional, Salmonella enterica subsp. enterica serovar Typhi; conditions: Salmonella enterica
In short: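 Broth microdilution with twofold serial dilutions from 100 down to 0.78, eight concentrations. Fresh cultures were made up in normal saline, and 0.1 ml of standardized inoculum (1–2 × 10^7 cfu/ml) was added per well. Plates were incubated aerobically at 37 °C for 18–24 h on Mueller-Hinton agar/Luria broth. MIC was the lowest concentration with no visible turbidity compared with the control.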

[14] = tested on: Enterococcus faecalis; test: Antimicrobial activity against Enterococcus faecalis clinical isolate after 18 to 24 hrs by micro-dilution method; assay type: functional
[15] = tested on: Staphylococcus aureus; test: Antimicrobial activity against Staphylococcus aureus ATCC 25323 after 18 to 24 hrs by micro-dilution method; assay type: functional

O=C(O)c1cn(C2CC2)c2cc(N3CCNCC3)c(F)cc2c1=O [CIPROFLOXACIN]
MIC [1]: 3.12 µg/mL (≈ 9.42 µM)

Cc1ccc(-n2cc(CN(Cc3cn(-c4ccc(C)c(C)c4)nn3)c3nc4ccccc4s3)nn2)cc1C
MIC [2]: > 100 µg/mL
MIC [3]: > 100 µg/mL
MIC [4]: > 100 µg/mL
MIC [5]: > 100 µg/mL
MIC [6]: > 100 µg/mL
MIC [7]: > 100 µg/mL
MIC [8]: > 100 µg/mL
MIC [9]: > 100 µg/mL
hemolysis at 1 h, 100 µM [10]: 43%
MIC [1]: > 100 µg/mL
MIC [11]: > 100 µg/mL
MIC [12]: > 100 µg/mL
MIC [13]: > 100 µg/mL
MIC [14]: > 100 µg/mL
MIC [15]: > 100 µg/mL

Fc1cccc(-n2cc(CN(Cc3cn(-c4cccc(F)c4)nn3)c3nc4ccccc4s3)nn2)c1
MIC [2]: > 100 µg/mL
MIC [3]: > 100 µg/mL
MIC [4]: > 100 µg/mL
MIC [5]: > 100 µg/mL
MIC [6]: > 100 µg/mL
MIC [7]: > 100 µg/mL
MIC [8]: > 100 µg/mL
MIC [9]: > 100 µg/mL
hemolysis at 1 h, 100 µM [10]: 29.8%
MIC [1]: > 100 µg/mL
MIC [11]: > 100 µg/mL
MIC [12]: > 100 µg/mL
MIC [13]: > 100 µg/mL
MIC [14]: > 100 µg/mL
MIC [15]: > 100 µg/mL

CCCCCc1ccc(-n2cc(CN(Cc3cn(-c4ccc(CCCCC)cc4)nn3)c3nc4ccccc4s3)nn2)cc1
MIC [2]: > 100 µg/mL
MIC [3]: > 100 µg/mL
MIC [4]: > 100 µg/mL
MIC [5]: > 100 µg/mL
MIC [6]: > 100 µg/mL
MIC [7]: > 100 µg/mL
MIC [8]: 12.5 µg/mL (≈ 20.7 µM)
MIC [9]: > 100 µg/mL
hemolysis at 1 h, 100 µM [10]: 3.28%
MIC [1]: > 100 µg/mL
MIC [11]: > 100 µg/mL
MIC [12]: > 100 µg/mL
MIC [13]: > 100 µg/mL
MIC [14]: > 100 µg/mL
MIC [15]: > 100 µg/mL

Clc1ccc(-n2cc(CN(Cc3cn(-c4ccc(Cl)cc4Cl)nn3)c3nc4ccccc4s3)nn2)c(Cl)c1
MIC [2]: 1.56 µg/mL (≈ 2.59 µM)
MIC [3]: 1.56 µg/mL (≈ 2.59 µM)
MIC [4]: 3.12 µg/mL (≈ 5.18 µM)
MIC [5]: 6.25 µg/mL (≈ 10.4 µM)
MIC [6]: 6.25 µg/mL (≈ 10.4 µM)
MIC [7]: 12.5 µg/mL (≈ 20.8 µM)
MIC [8]: 12.5 µg/mL (≈ 20.8 µM)
MIC [9]: > 100 µg/mL
hemolysis at 1 h, 100 µM [10]: 4.54%
MIC [1]: > 100 µg/mL
MIC [11]: > 100 µg/mL
MIC [12]: 50 µg/mL (≈ 83 µM)
MIC [13]: > 100 µg/mL
MIC [14]: 50 µg/mL (≈ 83 µM)
MIC [15]: 50 µg/mL (≈ 83 µM)

Clc1cccc(-n2cc(CN(Cc3cn(-c4cccc(Cl)c4Cl)nn3)c3nc4ccccc4s3)nn2)c1Cl
MIC [2]: > 100 µg/mL
MIC [3]: > 100 µg/mL
MIC [4]: 3.12 µg/mL (≈ 5.18 µM)
MIC [5]: > 100 µg/mL
MIC [6]: > 100 µg/mL
MIC [7]: 25 µg/mL (≈ 41.5 µM)
MIC [8]: > 100 µg/mL
MIC [9]: > 100 µg/mL
hemolysis at 1 h, 100 µM [10]: 37.7%
MIC [1]: > 100 µg/mL
MIC [11]: > 100 µg/mL
MIC [12]: > 100 µg/mL
MIC [13]: 100 µg/mL (≈ 166 µM)
MIC [14]: > 100 µg/mL
MIC [15]: 50 µg/mL (≈ 83 µM)

Cc1cc(C)cc(-n2cc(CN(Cc3cn(-c4cc(C)cc(C)c4)nn3)c3nc4ccccc4s3)nn2)c1
MIC [2]: 12.5 µg/mL (≈ 24 µM)
MIC [3]: 12.5 µg/mL (≈ 24 µM)
MIC [4]: 3.12 µg/mL (≈ 5.99 µM)
MIC [5]: > 100 µg/mL
MIC [6]: 3.12 µg/mL (≈ 5.99 µM)
MIC [7]: 12.5 µg/mL (≈ 24 µM)
MIC [8]: 12.5 µg/mL (≈ 24 µM)
MIC [9]: 100 µg/mL (≈ 192 µM)
hemolysis at 1 h, 100 µM [10]: 7.42%
MIC [1]: > 100 µg/mL
MIC [11]: > 100 µg/mL
MIC [12]: 100 µg/mL (≈ 192 µM)
MIC [13]: 100 µg/mL (≈ 192 µM)
MIC [14]: > 100 µg/mL
MIC [15]: 100 µg/mL (≈ 192 µM)

COc1cccc(-n2cc(CN(Cc3cn(-c4cccc(OC)c4)nn3)c3nc4ccccc4s3)nn2)c1
MIC [2]: 3.12 µg/mL (≈ 5.95 µM)
MIC [3]: 3.12 µg/mL (≈ 5.95 µM)
MIC [4]: 1.56 µg/mL (≈ 2.97 µM)
MIC [5]: 6.25 µg/mL (≈ 11.9 µM)
MIC [6]: 6.25 µg/mL (≈ 11.9 µM)
MIC [7]: 25 µg/mL (≈ 47.7 µM)
MIC [8]: 12.5 µg/mL (≈ 23.8 µM)
MIC [9]: > 100 µg/mL
hemolysis at 1 h, 100 µM [10]: 7.54%
MIC [1]: > 100 µg/mL
MIC [11]: > 100 µg/mL
MIC [12]: 50 µg/mL (≈ 95.3 µM)
MIC [13]: > 100 µg/mL
MIC [14]: > 100 µg/mL
MIC [15]: 100 µg/mL (≈ 191 µM)

Clc1ccc(-n2cc(CN(Cc3cn(-c4ccc(Cl)cc4)nn3)c3nc4ccccc4s3)nn2)cc1
MIC [2]: 6.25 µg/mL (≈ 11.7 µM)
MIC [3]: 6.25 µg/mL (≈ 11.7 µM)
MIC [4]: 3.12 µg/mL (≈ 5.85 µM)
MIC [5]: 6.25 µg/mL (≈ 11.7 µM)
MIC [6]: 6.25 µg/mL (≈ 11.7 µM)
MIC [7]: 25 µg/mL (≈ 46.9 µM)
MIC [8]: 12.5 µg/mL (≈ 23.4 µM)
MIC [9]: > 100 µg/mL
hemolysis at 1 h, 100 µM [10]: 4.35%
MIC [1]: 6.25 µg/mL (≈ 11.7 µM)
MIC [11]: 50 µg/mL (≈ 93.7 µM)
MIC [12]: 12.5 µg/mL (≈ 23.4 µM)
MIC [13]: 6.25 µg/mL (≈ 11.7 µM)
MIC [14]: 3.12 µg/mL (≈ 5.85 µM)
MIC [15]: 6.25 µg/mL (≈ 11.7 µM)

O=[N+]([O-])c1ccc(-n2cc(CN(Cc3cn(-c4ccc([N+](=O)[O-])cc4)nn3)c3nc4ccccc4s3)nn2)cc1
MIC [2]: > 100 µg/mL
MIC [3]: > 100 µg/mL
MIC [4]: > 100 µg/mL
MIC [5]: > 100 µg/mL
MIC [6]: > 100 µg/mL
MIC [7]: > 100 µg/mL
MIC [8]: > 100 µg/mL
MIC [9]: > 100 µg/mL
hemolysis at 1 h, 100 µM [10]: 27.9%
MIC [1]: > 100 µg/mL
MIC [11]: > 100 µg/mL
MIC [12]: > 100 µg/mL
MIC [13]: > 100 µg/mL
MIC [14]: > 100 µg/mL
MIC [15]: > 100 µg/mL
